Laboratory results taken from ChEMBL document CHEMBL4689842, “EUbOPEN Chemogenomics Library wave 1” (2021).

Test system: U2OS
Experiment: Multiplex assay against U2OS
Type: toxicity, cell-based
Details: human
In short: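 On a CQ1 microscope at 37°C and 5% CO2, live cells were imaged after compound addition. They had been stained at seeding with Hoechst33342, BioTracker Green Microtubule Cytoskeleton Dye, MitoTracker Red and Annexin V Alexa Fluor 680. CellPathfinder machine-learning gating assigned cells to Hoechst high-intensity objects or normal cells, normal cells to healthy, pyknosed or fragmented nuclei, and pyknosed cells to mitotic or apoptotic. Tubulin, mitochondrial-mass and membrane-permeability phenotypes are per cents of healthy-nucleus cells.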

[1] = 12 h, 1 µM, compound concentration 1 uM, replicate 1
[2] = 12 h, 1 µM, compound concentration 1 uM, replicate 2
[3] = 12 h, 10 µM, compound concentration 10 uM, replicate 1
[4] = 12 h, 10 µM, compound concentration 10 uM, replicate 2
[5] = 24 h, 1 µM, compound concentration 1 uM, replicate 1
[6] = 24 h, 1 µM, compound concentration 1 uM, replicate 2
[7] = 24 h, 10 µM, compound concentration 10 uM, replicate 1
[8] = 24 h, 10 µM, compound concentration 10 uM, replicate 2
[9] = 48 h, 1 µM, compound concentration 1 uM, replicate 1
[10] = 48 h, 1 µM, compound concentration 1 uM, replicate 2
[11] = 48 h, 10 µM, compound concentration 10 uM, replicate 1
[12] = 48 h, 10 µM, compound concentration 10 uM, replicate 2

COc1cc(Nc2nccc(-c3cnn4nc(OC)ccc34)n2)cc(C(F)(F)F)c1
Population Apoptotic (%) [1]: 27%
Population Fragmented Nuclei (%) [1]: 12%
Population Healthy Nuclei (%) [1]: 74%
Population Hoechst High Intensity Objects (%) [1]: 7%
Population Membrane Permeable-Phenotype (%) [1]: 6%
Population Mitochondria Different-Phenotype (%) [1]: 12%
Population Mitotic Cells (%) [1]: 72%
Population Normal (%) [1]: 92%
Population Pyknosed Nuclei (%) [1]: 12%
Population Tubulin-Different-Phenotype (%) [1]: 9%
Total Cell Count [1]: 189
Population Apoptotic (%) [2]: 50%
Population Fragmented Nuclei (%) [2]: 8%
Population Healthy Nuclei (%) [2]: 86%
Population Hoechst High Intensity Objects (%) [2]: 3%
Population Membrane Permeable-Phenotype (%) [2]: 2%
Population Mitochondria Different-Phenotype (%) [2]: 16%
Population Mitotic Cells (%) [2]: 50%
Population Normal (%) [2]: 96%
Population Pyknosed Nuclei (%) [2]: 5%
Population Tubulin-Different-Phenotype (%) [2]: 16%
Total Cell Count [2]: 44
Population Apoptotic (%) [3]: 60%
Population Fragmented Nuclei (%) [3]: 32%
Population Healthy Nuclei (%) [3]: 55%
Population Hoechst High Intensity Objects (%) [3]: 15%
Population Membrane Permeable-Phenotype (%) [3]: 7%
Population Mitochondria Different-Phenotype (%) [3]: 46%
Population Mitotic Cells (%) [3]: 39%
Population Normal (%) [3]: 84%
Population Pyknosed Nuclei (%) [3]: 11%
Population Tubulin-Different-Phenotype (%) [3]: 27%
Total Cell Count [3]: 192
Population Apoptotic (%) [4]: 33%
Population Fragmented Nuclei (%) [4]: 27%
Population Healthy Nuclei (%) [4]: 61%
Population Hoechst High Intensity Objects (%) [4]: 34%
Population Membrane Permeable-Phenotype (%) [4]: 3%
Population Mitochondria Different-Phenotype (%) [4]: 6%
Population Mitotic Cells (%) [4]: 66%
Population Normal (%) [4]: 65%
Population Tubulin-Different-Phenotype (%) [4]: 15%
Total Cell Count [4]: 82
Population Apoptotic (%) [5]: 24%
Population Fragmented Nuclei (%) [5]: 14%
Population Healthy Nuclei (%) [5]: 61%
Population Hoechst High Intensity Objects (%) [5]: 6%
Population Membrane Permeable-Phenotype (%) [5]: 7%
Population Mitochondria Different-Phenotype (%) [5]: 20%
Population Mitotic Cells (%) [5]: 75%
Population Normal (%) [5]: 93%
Population Pyknosed Nuclei (%) [5]: 24%
Population Tubulin-Different-Phenotype (%) [5]: 16%
Total Cell Count [5]: 214
Population Apoptotic (%) [6]: 45%
Population Fragmented Nuclei (%) [6]: 10%
Population Healthy Nuclei (%) [6]: 77%
Population Hoechst High Intensity Objects (%) [6]: 2%
Population Membrane Permeable-Phenotype (%) [6]: 4%
Population Mitochondria Different-Phenotype (%) [6]: 10%
Population Mitotic Cells (%) [6]: 54%
Population Normal (%) [6]: 97%
Population Pyknosed Nuclei (%) [6]: 12%
Population Tubulin-Different-Phenotype (%) [6]: 19%
Total Cell Count [6]: 43
Population Apoptotic (%) [7]: 65%
Population Fragmented Nuclei (%) [7]: 36%
Population Healthy Nuclei (%) [7]: 50%
Population Hoechst High Intensity Objects (%) [7]: 18%
Population Membrane Permeable-Phenotype (%) [7]: 2%
Population Mitochondria Different-Phenotype (%) [7]: 47%
Population Mitotic Cells (%) [7]: 34%
Population Normal (%) [7]: 81%
Population Pyknosed Nuclei (%) [7]: 13%
Population Tubulin-Different-Phenotype (%) [7]: 15%
Total Cell Count [7]: 197
Population Apoptotic (%) [8]: 50%
Population Fragmented Nuclei (%) [8]: 26%
Population Healthy Nuclei (%) [8]: 56%
Population Hoechst High Intensity Objects (%) [8]: 29%
Population Membrane Permeable-Phenotype (%) [8]: 0%
Population Mitochondria Different-Phenotype (%) [8]: 23%
Population Mitotic Cells (%) [8]: 50%
Population Normal (%) [8]: 70%
Population Pyknosed Nuclei (%) [8]: 17%
Population Tubulin-Different-Phenotype (%) [8]: 11%
Total Cell Count [8]: 90
Population Apoptotic (%) [9]: 53%
Population Fragmented Nuclei (%) [9]: 16%
Population Healthy Nuclei (%) [9]: 54%
Population Hoechst High Intensity Objects (%) [9]: 4%
Population Membrane Permeable-Phenotype (%) [9]: 6%
Population Mitochondria Different-Phenotype (%) [9]: 34%
Population Mitotic Cells (%) [9]: 46%
Population Normal (%) [9]: 95%
Population Pyknosed Nuclei (%) [9]: 28%
Population Tubulin-Different-Phenotype (%) [9]: 15%
Total Cell Count [9]: 257
Population Apoptotic (%) [10]: 55%
Population Fragmented Nuclei (%) [10]: 11%
Population Healthy Nuclei (%) [10]: 81%
Population Hoechst High Intensity Objects (%) [10]: 7%
Population Membrane Permeable-Phenotype (%) [10]: 15%
Population Mitochondria Different-Phenotype (%) [10]: 17%
Population Mitotic Cells (%) [10]: 44%
Population Normal (%) [10]: 92%
Population Pyknosed Nuclei (%) [10]: 7%
Population Tubulin-Different-Phenotype (%) [10]: 20%
Total Cell Count [10]: 55
Population Apoptotic (%) [11]: 62%
Population Fragmented Nuclei (%) [11]: 45%
Population Healthy Nuclei (%) [11]: 33%
Population Hoechst High Intensity Objects (%) [11]: 20%
Population Membrane Permeable-Phenotype (%) [11]: 14%
Population Mitochondria Different-Phenotype (%) [11]: 36%
Population Mitotic Cells (%) [11]: 37%
Population Normal (%) [11]: 79%
Population Pyknosed Nuclei (%) [11]: 21%
Population Tubulin-Different-Phenotype (%) [11]: 21%
Total Cell Count [11]: 200
Population Apoptotic (%) [12]: 69%
Population Fragmented Nuclei (%) [12]: 26%
Population Healthy Nuclei (%) [12]: 48%
Population Hoechst High Intensity Objects (%) [12]: 27%
Population Membrane Permeable-Phenotype (%) [12]: 8%
Population Mitochondria Different-Phenotype (%) [12]: 25%
Population Mitotic Cells (%) [12]: 30%
Population Normal (%) [12]: 72%
Population Pyknosed Nuclei (%) [12]: 26%
Population Tubulin-Different-Phenotype (%) [12]: 20%
Total Cell Count [12]: 127
